In ChEMBL document CHEMBL1629614, “Inhibition of methionyl-tRNA synthetase by REP8839 and effects of resistance mutations on enzyme activity” (Antimicrob Agents Chemother, 2009):
Numbering of substitutions follows the chain as printed. Names may count otherwise.

What was measured:
[1] = compound: C=C(F)c1sc(CNCCCNc2cc(=O)c3ccccc3[nH]2)c(C)c1Br; assay: Activity of Staphylococcus aureus MetRS G223C mutant by ATP:PPi exchange assay in presence of methionine
How it was run: (§1)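 Purified S. aureus MetRS (wild type or mutant; E. coli-expressed, ammonium sulfate cut, anion exchange) at 30 nM. ATP:PPi exchange at 30°C in 100 mM Tris-HCl pH 8.0, 5–10 mM Mg acetate, 80 mM KCl, 2.5 mM DTT, [32P]PPi plus cold PPi equal to ATP. Quenched with EDTA over 1–10 min, PEI-cellulose TLC, phosphorimager. Initial velocities versus varied ATP or methionine fit to Michaelis-Menten.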

[2] = compound: C=C(F)c1sc(CNCCCNc2cc(=O)c3ccccc3[nH]2)c(C)c1Br; assay: Ratio of Kcat to Km for Staphylococcus aureus MetRS G223C mutant in presence of ATP
How it was run: (§2)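 Purified recombinant S. aureus MetRS (30 nM) was assayed by ATP:PPi exchange at 30°C in Tris pH 8.0 with Mg acetate, KCl and DTT. [32P]PPi was matched to ATP, and ATP or methionine was varied. Time points from 1 to 10 min were quenched with EDTA, separated by PEI-cellulose TLC and read by phosphorimager. Initial rates were fitted to Michaelis-Menten.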

[3] = compound: C=C(F)c1sc(CNCCCNc2cc(=O)c3ccccc3[nH]2)c(C)c1Br; assay: Ratio of Kcat to Km for Staphylococcus aureus MetRS G223C mutant in presence of methionine; how it was run: as §2
[4] = compound: C=C(F)c1sc(CNCCCNc2cc(=O)c3ccccc3[nH]2)c(C)c1Br; assay: Activity of streptococcus aureus MetRS G223C mutant by scintillation proximity assay in presence of tRNA; conditions: Staphylococcus aureus
[5] = compound: C=C(F)c1sc(CNCCCNc2cc(=O)c3ccccc3[nH]2)c(C)c1Br; assay: Ratio of Kcat to Km for Staphylococcus aureus MetRS G223C mutant in presence of tRNA
How it was run: (§3)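 Purified recombinant S. aureus MetRS was assayed by tRNA aminoacylation at 30°C for 1 to 7.5 min to obtain initial rates. Buffer was Tris pH 8.0 with Mg acetate, 2.5 mM ATP, KCl, DTT, BSA, [3H]methionine and crude E. coli tRNA. Reactions were EDTA-stopped, and charged tRNA was read by scintillation proximity with polylysine beads at pH 2.0.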

[6] = compound: C=C(F)c1sc(CNCCCNc2cc(=O)c3ccccc3[nH]2)c(C)c1Br; assay: Activity of Staphylococcus aureus MetRS G223C mutant by ATP:PPi exchange assay in presence of ATP; how it was run: as §1
[7] = compound: C=C(F)c1sc(CNCCCNc2cc(=O)c3ccccc3[nH]2)c(C)c1Br; assay: Activity of Staphylococcus aureus MetRS V108M mutant by ATP:PPi exchange assay in presence of methionine; how it was run: as §1
[8] = compound: C=C(F)c1sc(CNCCCNc2cc(=O)c3ccccc3[nH]2)c(C)c1Br; assay: Ratio of Kcat to Km for Staphylococcus aureus MetRS V108M mutant in presence of ATP; how it was run: as §2
[9] = compound: C=C(F)c1sc(CNCCCNc2cc(=O)c3ccccc3[nH]2)c(C)c1Br; assay: Ratio of Kcat to Km for Staphylococcus aureus MetRS V108M mutant in presence of methionine; how it was run: as §2
[10] = compound: C=C(F)c1sc(CNCCCNc2cc(=O)c3ccccc3[nH]2)c(C)c1Br; assay: Activity of streptococcus aureus MetRS V108M mutant by scintillation proximity assay in presence of tRNA; conditions: Staphylococcus aureus
[11] = compound: C=C(F)c1sc(CNCCCNc2cc(=O)c3ccccc3[nH]2)c(C)c1Br; assay: Ratio of Kcat to Km for Staphylococcus aureus MetRS V108M mutant in presence of tRNA; how it was run: as §3
[12] = compound: C=C(F)c1sc(CNCCCNc2cc(=O)c3ccccc3[nH]2)c(C)c1Br; assay: Activity of Staphylococcus aureus MetRS V108M mutant by ATP:PPi exchange assay in presence of ATP; how it was run: as §1
[13] = compound: C=C(F)c1sc(CNCCCNc2cc(=O)c3ccccc3[nH]2)c(C)c1Br; assay: Activity of Staphylococcus aureus MetRS I57N, V242F mutant by ATP:PPi exchange assay in presence of methionine; how it was run: as §1
[14] = compound: C=C(F)c1sc(CNCCCNc2cc(=O)c3ccccc3[nH]2)c(C)c1Br; assay: Ratio of Kcat to Km for Staphylococcus aureus MetRS I57N V242F mutant in presence of ATP; how it was run: as §2
[15] = compound: C=C(F)c1sc(CNCCCNc2cc(=O)c3ccccc3[nH]2)c(C)c1Br; assay: Ratio of Kcat to Km for Staphylococcus aureus MetRS I57N V242F mutant in presence of methionine; how it was run: as §2
[16] = compound: C=C(F)c1sc(CNCCCNc2cc(=O)c3ccccc3[nH]2)c(C)c1Br; assay: Activity of streptococcus aureus MetRS I57N, V242F mutant by scintillation proximity assay in presence of tRNA; conditions: Staphylococcus aureus
[17] = compound: C=C(F)c1sc(CNCCCNc2cc(=O)c3ccccc3[nH]2)c(C)c1Br; assay: Ratio of Kcat to Km for Staphylococcus aureus MetRS I57N V242F mutant in presence of tRNA; how it was run: as §3
[18] = compound: C=C(F)c1sc(CNCCCNc2cc(=O)c3ccccc3[nH]2)c(C)c1Br; assay: Activity of Staphylococcus aureus MetRS I57N, V242F mutant by ATP:PPi exchange assay in presence of ATP; how it was run: as §1
[19] = compound: C=C(F)c1sc(CNCCCNc2cc(=O)c3ccccc3[nH]2)c(C)c1Br; assay: Activity of Staphylococcus aureus MetRS A247E mutant by ATP:PPi exchange assay in presence of methionine; how it was run: as §1
[20] = compound: C=C(F)c1sc(CNCCCNc2cc(=O)c3ccccc3[nH]2)c(C)c1Br; assay: Ratio of Kcat to Km for Staphylococcus aureus MetRS A247E mutant in presence of ATP; how it was run: as §2
[21] = compound: C=C(F)c1sc(CNCCCNc2cc(=O)c3ccccc3[nH]2)c(C)c1Br; assay: Ratio of Kcat to Km for Staphylococcus aureus MetRS A247E mutant in presence of methionine; how it was run: as §2
[22] = compound: C=C(F)c1sc(CNCCCNc2cc(=O)c3ccccc3[nH]2)c(C)c1Br; assay: Activity of streptococcus aureus MetRS A247E mutant by scintillation proximity assay in presence of tRNA; conditions: Staphylococcus aureus
[23] = compound: C=C(F)c1sc(CNCCCNc2cc(=O)c3ccccc3[nH]2)c(C)c1Br; assay: Ratio of Kcat to Km for Staphylococcus aureus MetRS A247E mutant in presence of tRNA; how it was run: as §3
[24] = compound: C=C(F)c1sc(CNCCCNc2cc(=O)c3ccccc3[nH]2)c(C)c1Br; assay: Activity of Staphylococcus aureus MetRS A247E mutant by ATP:PPi exchange assay in presence of ATP; how it was run: as §1
[25] = compound: C=C(F)c1sc(CNCCCNc2cc(=O)c3ccccc3[nH]2)c(C)c1Br; assay: Activity of Staphylococcus aureus MetRS G54S mutant by ATP:PPi exchange assay in presence of methionine; how it was run: as §1
[26] = compound: C=C(F)c1sc(CNCCCNc2cc(=O)c3ccccc3[nH]2)c(C)c1Br; assay: Ratio of Kcat to Km for Staphylococcus aureus MetRS G54S mutant in presence of ATP; how it was run: as §2
[27] = compound: C=C(F)c1sc(CNCCCNc2cc(=O)c3ccccc3[nH]2)c(C)c1Br; assay: Ratio of Kcat to Km for Staphylococcus aureus MetRS G54S mutant in presence of methionine; how it was run: as §2
[28] = compound: C=C(F)c1sc(CNCCCNc2cc(=O)c3ccccc3[nH]2)c(C)c1Br; assay: Activity of streptococcus aureus MetRS G54S mutant by scintillation proximity assay in presence of tRNA; conditions: Staphylococcus aureus
[29] = compound: C=C(F)c1sc(CNCCCNc2cc(=O)c3ccccc3[nH]2)c(C)c1Br; assay: Ratio of Kcat to Km for Staphylococcus aureus MetRS G54S mutant in presence of tRNA; how it was run: as §3
[30] = compound: C=C(F)c1sc(CNCCCNc2cc(=O)c3ccccc3[nH]2)c(C)c1Br; assay: Activity of Staphylococcus aureus MetRS G54S mutant by ATP:PPi exchange assay in presence of ATP; how it was run: as §1

B1: Methionine--tRNA ligase (Staphylococcus aureus subsp. aureus MW2), Q8NY00 G223C (protein)
chain: MAKETFYITTPIYYPSGNLHIGHAYSTVAGDVIARYKRMQGYDVRYLTGTDEHGQKIQEKAQKAGKTEIEYLDEMIAGIKQLWAKLEISNDDFIRTTEERHKHVVEQVFERLLKQGDIYLGEYEGWYSVPDETYYTESQLVDPQYENGKIIGGKSPDSGHEVELVKEESYFFNISKYTDRLLEFYDQNPDFIQPPSRKNEMINNFIKPGLADLAVSRTSFNWCVHVPSNPKHVVYVWIDALVNYISALGYLSDDESLFNKYWPADIHLMAKEIVRFHSIIWPILLMALDLPLPKKVFAHGWILMKDGKMSKSKGNVVDPNILIDRYGLDATRYYLMRELPFGSDGVFTPEAFVERTNFDLANDLGNLVNRTISMVNKYFDGELPAYQGPLHELDEEMEAMALETVKSYTESMESLQFSVALSTVWKFISRTNKYIDETTPWVLAKDDSQKDMLGNVMAHLVENIRYAAVLLRPFLTHAPKEIFEQLNINNPQFMEFSSLEQYGVLTESIMVTGQPKPIFPRLDSEAEIAYIKESMQPPATEEEKEEIPSKPQIDIKDFDKVEIKAATIINAEHVKKSDKLLKIQVDLDSEQRQIVSGIAKFYTPDDIIGKKVAVVTNLKPAKLMGQKSEGMILSAEKDGVLTLVSLPSAIPNGAVIK
Q: Which Km [1] does the source give for B1 here?
A: The Km was 680 µM.

Q: And the kcat [1]?
A: Its kcat is 10 s⁻¹.

Q: And the kcat/Km [2]?
A: Its kcat/Km is 13000 M⁻¹ s⁻¹.

Q: And the kcat/Km [3]?
A: The kcat/Km was 10000 M⁻¹ s⁻¹.

Q: What about the Km [4] of the same protein?
A: The Km was 2.5 µM.

Q: What about the kcat [4] of the same protein?
A: Its kcat is 0.037 s⁻¹.

Q: What about the kcat/Km [5] of the same protein?
A: Its kcat/Km is 15000 M⁻¹ s⁻¹.

Q: And the Km [6]?
A: The Km was 750 µM.

B2: Methionine--tRNA ligase (Staphylococcus aureus subsp. aureus MW2), Q8NY00 V108M (protein)
chain: B1 chain with V108M, C223G
Q: B2 was tested. Which Km [7] did it give?
A: Its Km is 140 µM.

Q: What about the kcat [7] of the same protein?
A: Its kcat is 15 s⁻¹.

Q: What about the kcat/Km [8] of the same protein?
A: The kcat/Km was 23000 M⁻¹ s⁻¹.

Q: And the kcat/Km [9]?
A: The kcat/Km was 110000 M⁻¹ s⁻¹.

Q: And the Km [10]?
A: Its Km is 3.2 µM.

Q: What about the kcat [10] of the same protein?
A: Its kcat is 0.74 s⁻¹.

Q: And the kcat/Km [11]?
A: The kcat/Km was 230000 M⁻¹ s⁻¹.

Q: What about the Km [12] of the same protein?
A: The Km was 650 µM.

B3: Methionine--tRNA ligase (Staphylococcus aureus subsp. aureus MW2), Q8NY00 I57N,V242F (protein)
chain: B1 chain with I57N, C223G, V242F
Q: How did the Km [13] turn out when B3 was run?
A: Its Km is 20 µM.

Q: What about the kcat [13] of the same protein?
A: The kcat was 14 s⁻¹.

Q: And the kcat/Km [14]?
A: The kcat/Km was 17000 M⁻¹ s⁻¹.

Q: What about the kcat/Km [15] of the same protein?
A: The kcat/Km was 700000 M⁻¹ s⁻¹.

Q: What about the Km [16] of the same protein?
A: Its Km is 10 µM.

Q: And the kcat [16]?
A: The kcat was 0.124 s⁻¹.

Q: What about the kcat/Km [17] of the same protein?
A: Its kcat/Km is 12000 M⁻¹ s⁻¹.

Q: What about the Km [18] of the same protein?
A: The Km was 810 µM.

B4: Methionine--tRNA ligase (Staphylococcus aureus subsp. aureus MW2), Q8NY00 A247E (protein)
chain: B1 chain with C223G, A247E
Q: Which Km [19] does the source give for B4 here?
A: The Km was 220 µM.

Q: What about the kcat [19] of the same protein?
A: The kcat was 11 s⁻¹.

Q: And the kcat/Km [20]?
A: Its kcat/Km is 10000 M⁻¹ s⁻¹.

Q: And the kcat/Km [21]?
A: The kcat/Km was 50000 M⁻¹ s⁻¹.

Q: And the Km [22]?
A: Its Km is 1.3 µM.

Q: And the kcat [22]?
A: The kcat was 0.057 s⁻¹.

Q: And the kcat/Km [23]?
A: Its kcat/Km is 44000 M⁻¹ s⁻¹.

Q: What about the Km [24] of the same protein?
A: The Km was 1140 µM.

B5: Methionine--tRNA ligase (Staphylococcus aureus subsp. aureus MW2), Q8NY00 G54S (protein)
chain: B1 chain with G54S, C223G
Q: What does the source list for B5?
A: Km [25]: 75 µM; kcat [25]: 5 s⁻¹; kcat/Km [26]: 10000 M⁻¹ s⁻¹; kcat/Km [27]: 70000 M⁻¹ s⁻¹; Km [28]: 0.27 µM; kcat [28]: 0.009 s⁻¹; kcat/Km [29]: 33000 M⁻¹ s⁻¹; Km [30]: 500 µM
